Series [1] can be described thus: Rate constant was evaluated for the loss of 1 mol of phenol at the pH 7.5 in the presence of Tris buffer. Type of series: ADME. The essentials:
(§1)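 Ester hydrolysis at pH 7.5 and 37 °C in 100 mM Tris or phosphate buffer with 300 mM NaCl, no enzyme. Phenol release (about 1 mM ester) followed at 275 nm, Δε 1375 M⁻¹cm⁻¹. 4-Nitrophenol release (about 10 μM ester) followed at 400 nm, Δε 12500 M⁻¹cm⁻¹. Starting concentrations checked by full hydrolysis in 6 N HCl at 110 °C. First-order rate constants and half-times derived.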

Series [2] in a line: Rate constant was evaluated for the loss of 1 mol of phenol at the pH 7.5 in the presence of phosphate buffer. Type of series: ADME. The essentials: as §1
The nature of series [3]: Inhibitory potency was evaluated against angiotensin converting enzyme at the pH 7.5. It counts as ADME.
A short description of series [4]: The half-life period was evaluated for the loss of 1 mol of phenol at the pH 7.5 in the presence of phosphate buffer. It counts as ADME. The essentials:
as §1

Series [5] concerns the target T1, Angiotensin-converting enzyme (Oryctolagus cuniculus, UniProt P12822).
T1 sequence (P12822 whole entry): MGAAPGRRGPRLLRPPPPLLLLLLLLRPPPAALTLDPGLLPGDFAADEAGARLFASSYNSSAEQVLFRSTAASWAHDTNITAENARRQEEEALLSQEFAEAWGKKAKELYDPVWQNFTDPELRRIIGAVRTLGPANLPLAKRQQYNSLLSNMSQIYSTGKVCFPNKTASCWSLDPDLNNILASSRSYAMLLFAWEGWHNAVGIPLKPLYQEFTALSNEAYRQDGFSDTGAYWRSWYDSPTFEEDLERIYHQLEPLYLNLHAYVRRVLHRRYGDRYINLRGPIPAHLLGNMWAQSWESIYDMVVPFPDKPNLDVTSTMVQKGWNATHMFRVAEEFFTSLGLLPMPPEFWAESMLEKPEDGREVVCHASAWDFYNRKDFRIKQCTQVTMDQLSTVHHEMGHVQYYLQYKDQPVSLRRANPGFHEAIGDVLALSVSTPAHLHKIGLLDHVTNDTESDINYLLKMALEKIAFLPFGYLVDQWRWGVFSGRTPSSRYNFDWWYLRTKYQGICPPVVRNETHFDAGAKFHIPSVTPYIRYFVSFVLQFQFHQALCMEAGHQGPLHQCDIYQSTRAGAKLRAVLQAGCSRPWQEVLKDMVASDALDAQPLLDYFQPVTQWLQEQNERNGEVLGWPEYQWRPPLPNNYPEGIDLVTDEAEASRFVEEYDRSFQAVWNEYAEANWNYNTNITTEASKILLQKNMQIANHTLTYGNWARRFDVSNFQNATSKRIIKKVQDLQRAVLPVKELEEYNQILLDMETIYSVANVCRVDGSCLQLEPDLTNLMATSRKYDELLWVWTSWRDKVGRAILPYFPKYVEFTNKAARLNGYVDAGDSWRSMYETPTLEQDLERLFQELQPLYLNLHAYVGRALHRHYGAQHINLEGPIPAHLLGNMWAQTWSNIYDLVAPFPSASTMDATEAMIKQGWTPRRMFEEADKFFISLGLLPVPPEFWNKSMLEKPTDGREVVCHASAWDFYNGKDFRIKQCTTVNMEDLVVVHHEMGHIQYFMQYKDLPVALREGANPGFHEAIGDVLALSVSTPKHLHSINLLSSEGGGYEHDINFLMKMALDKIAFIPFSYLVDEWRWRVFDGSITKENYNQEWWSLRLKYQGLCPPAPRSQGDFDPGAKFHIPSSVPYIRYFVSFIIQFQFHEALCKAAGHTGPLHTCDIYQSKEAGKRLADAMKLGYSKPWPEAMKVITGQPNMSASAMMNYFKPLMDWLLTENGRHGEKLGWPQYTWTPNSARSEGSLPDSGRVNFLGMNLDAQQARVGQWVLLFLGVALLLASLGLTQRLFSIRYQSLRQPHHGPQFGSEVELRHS
Description: Inhibition of Angiotensin I converting enzyme from rabbit lungs at pH 7.5.

A short description of series [6]: The half-life period was evaluated for the loss of 1 mol of phenol at the pH 7.5 in the presence of Tris buffer. Type of series: ADME. The method in brief: as §1
A short description of series [7]: Half life against hydrolysis at P-N bond. It counts as ADME. The method in brief: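 P–N cleavage measured in pH 7.5 phosphate buffer at 37 °C. Free Ala-Pro primary amine determined by fluorescamine assay over the hydrolysis time course. Observed rate constant and half-time derived.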
Series [8] addresses T1, Angiotensin-converting enzyme. Description: Inhibitory constant was evaluated against Angiotensin I converting enzyme from rabbit lungs.
A short description of series [9]: Inhibitory potency was evaluated against angiotensin converting enzyme at the pH 7.5 in the presence of Tris phosphate buffer, 300 mM in NaCl. It counts as ADME.
Series [10] deals with T1, Angiotensin-converting enzyme. Description: Inhibitory constant was evaluated against Angiotensin I converting enzyme from rabbit lungs at pH 8.
Series [11] shares this target. Description: Inhibitory constant was evaluated against Angiotensin I converting enzyme from rabbit lungs at pH 8 in TRIS phosphate/borate buffer.
The target is the same in series [12]. Description: Binding affinity against Angiotensin I converting enzyme.
The nature of series [13]: Rate constant was evaluated for the loss of 2 mol of phenol at the pH 7.5 in the presence of Tris buffer. It counts as ADME. The essentials:
as §1

A short description of series [14]: Rate constant was evaluated for the loss of 2 mol of phenol at the pH 7.5 in the presence of phosphate buffer. It counts as ADME. The method in brief:
as §1

Series [15] is described as follows: The half-life period was evaluated for the loss of 2 mol of phenol at the pH 7.5 in the presence of Tris buffer. It counts as ADME. The essentials:
as §1

Series [16] in a line: The half-life period was evaluated for the loss of 2 mol of phenol at the pH 7.5 in the presence of phosphate buffer. Type of series: ADME. The essentials:
as §1

The target in series [17] is T1, Angiotensin-converting enzyme. Description: Inhibitory activity against Angiotensin I converting enzyme was evaluated.

The text below walks through data of ChEMBL document CHEMBL1123066, “N alpha-(diphenoxyphosphoryl)-L-alanyl-L-proline, N alpha-[bis (4-nitrophenoxy)phosphoryl]-L-alanyl-L-proline, and N alpha-[ (2-phenylethyl)phenoxyphosphoryl]-L-alanyl-L-proline: releasers of potent inhibitors of angiotensin converting enzyme at physiological pH and temperature” (J Med Chem, 1985).

A word on the half-life: it is the time in which the quantity being followed falls by half. As a reminder, the Ki is a dissociation constant, usually derived from enzyme kinetics or from competition with a known ligand. Low readings indicate tighter binding, high ones weaker binding. Turning to `C[C@H](NP(=O)(Oc1ccccc1)Oc1ccccc1)C(=O)N1CCC[C@H]1C(=O)O`, the Rate constant in series [1] is 0.0013 h⁻¹; in series [2], 0.0012 h⁻¹. Moreover, the results for the half-life in [3], in [4] and in series [6] were 384 h, 576 h and 528 h, respectively. The molecule further showed a Ki in series [5] of 42 µM.

Usually IC50 stands for the concentration needed to halve the response being measured. `C[C@H](NP(=O)([O-])[O-])C(=O)N1CCC[C@H]1C(=O)[O-].[K+].[K+].[K+]` had a half-life in [7] of 2.2 h. The molecule also yielded a Ki in [5] of 0.0014 µM. This molecule showed an IC50 in series [8] of 0.7 µM.

In the case of `C[C@H](NP(=O)(CCc1ccccc1)Oc1ccccc1)C(=O)N1CCC[C@H]1C(=O)O` (stereo partly drawn), the Rate constant in series [1] came out at 0.0014 h⁻¹; in series [2] it was 0.001 h⁻¹. The values for the half-life in series [9], in series [4] and in [6] were 912 h, 744 h and 504 h, respectively. In addition, in [5], the Ki was found to be 55 µM.

`C[C@H](NP(=O)(O)OCc1ccccc1)C(=O)N1CCC[C@H]1C(=O)O` came in with a Ki in series [5] of 0.0012 µM.

With `C[C@H](NP(=O)(O)Oc1ccccc1)C(=O)N1CCC[C@H]1C(=O)O`, in [5], the Ki is 0.008 µM. Also, the figures for the IC50 in series [10] and in series [11] were 0.9 µM and 50000 µM, respectively.

On to `C[C@H](NP(=O)(O)Oc1ccc([N+](=O)[O-])cc1)C(=O)N1CCC[C@H]1C(=O)O`, for which the Ki in series [12] and in series [5] was 0.018 µM each time.

`C[C@H](NP(=O)(Oc1ccc([N+](=O)[O-])cc1)Oc1ccc([N+](=O)[O-])cc1)C(=O)N1CCC[C@H]1C(=O)O`: the Rate constant is 0.2 h⁻¹ in [1], 0.34 h⁻¹ in series [2], 0.025 h⁻¹ in series [13] and 0.031 h⁻¹ in series [14]. Moreover, the half-life in series [9] was 4 h; in series [4] it was 2 h; in series [15], 29 h; in [16], 22 h; in series [6], 3.4 h. The Ki in series [5] turned out to be 0.8 µM.

In series [17], `C[C@H](NP(=O)(O)CCc1ccccc1)C(=O)N1CCC[C@H]1C(=O)O` gave an IC50 of 0.007 µM. Besides, in [5], the affinity, expressed as Ki, was 0.0005 µM.
